# Test results published in ChEMBL document CHEMBL1275258, “Correlation between azole susceptibilities, genotypes, and ERG11 mutations in Candida albicans isolates associated with vulvovaginal candidiasis in China” (2010).
# How the values were obtained:
# Format in all cases: functional
# Candida albicans [1] = assay: Antifungal activity against Candida albicans isolate O with CAI genotype by broth microdilution method
# Summary of the method: (§1)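 CLSI (formerly NCCLS) M27-A2 broth microdilution with fluconazole and itraconazole against clinical C. albicans isolates grouped by source (oral or vaginal) and CAI genotype. Trays incubated at 35°C for 24 h. MIC read as the lowest drug concentration giving a prominent drop in turbidity (50% growth inhibition) versus the drug-free control well. C. albicans ATCC 90028 and C. parapsilosis ATCC 22019 used as quality controls. Group values reported as geometric mean MIC50.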
# Candida albicans [2] = assay: Antifungal activity against Candida albicans isolate V1 with CAI genotype by broth microdilution method; summary of the method: as §1
# Candida albicans [3] = assay: Antifungal activity against Candida albicans isolate V2 with CAI genotype by broth microdilution method; summary of the method: as §1
# Candida albicans [4] = assay: Antifungal activity against Candida albicans isolate V3 with CAI genotype by broth microdilution method; summary of the method: as §1
# Candida albicans [5] = assay: Antifungal activity against Candida albicans isolate V4 with CAI genotype by broth microdilution method; summary of the method: as §1
# Candida albicans [6] = assay: Antifungal activity against Candida albicans isolate V5 with CAI genotype by broth microdilution method; summary of the method: as §1
smiles,measurement,setting,value
OC(Cn1cncn1)(Cn1cncn1)c1ccc(F)cc1F [FLUCONAZOLE],MIC50,Candida albicans [1],0.356 µg/mL
same,MIC50,Candida albicans [2],0.375 µg/mL
same,MIC50,Candida albicans [3],0.218 µg/mL
same,MIC50,Candida albicans [4],0.735 µg/mL
same,MIC50,Candida albicans [5],2.04 µg/mL
same,MIC50,Candida albicans [6],3.36 µg/mL
CCC(C)n1ncn(-c2ccc(N3CCN(c4ccc(OCC5COC(Cn6cncn6)(c6ccc(Cl)cc6Cl)O5)cc4)CC3)cc2)c1=O (configuration not stated) [ITRACONAZOLE],MIC50,Candida albicans [1],0.074 µg/mL
same,MIC50,Candida albicans [2],0.111 µg/mL
same,MIC50,Candida albicans [3],0.058 µg/mL
same,MIC50,Candida albicans [4],0.107 µg/mL
same,MIC50,Candida albicans [5],0.255 µg/mL
same,MIC50,Candida albicans [6],0.297 µg/mL
